Experiments:
HUVEC [1] = test: Cytotoxicity against HUVEC up to 100 uM after 24 hrs by Tryptan Blue assay; type: cell-based; conditions: human
Plasmodium falciparum [2] = test: Antimalarial activity against chloroquine-sensitive Plasmodium falciparum 3D7 after 48 to 72 hrs by SYBR green-1 assay; type: functional, organism-based
Method in brief: (§1)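 P. falciparum culture tested in vitro on the CQ-sensitive 3D7 or CQ-resistant W2 clone. Each experiment was run twice, with wells in triplicate. IC50 in nM is the mean of at least two experiments.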

Plasmodium falciparum [3] = test: Antimalarial activity against chloroquine-resistant Plasmodium falciparum W2 after 48 to 72 hrs by SYBR green-1 assay; type: functional, organism-based; method in brief: as §1
HUVEC [4] = test: Cytotoxicity against HUVEC at 0.01 to 50 umol/L after 24 hrs by Tryptan Blue assay; type: cell-based; conditions: human
Method in brief: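 Human umbilical vein endothelial cells (HUVEC) were exposed to final concentrations from 0.01 up to 50 μM. Cytotoxicity was reported as an IC50 or as a minimum cytotoxic value extrapolated from the tested range.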

Plasmodium falciparum [5] = test: Resistant index, ratio of IC50 for chloroquine-resistant Plasmodium falciparum W2 to IC50 for chloroquine-sensitive Plasmodium falciparum 3D7; type: functional

| Structure (SMILES) | Activity (HUVEC [1]) | IC50 (Plasmodium falciparum [2]) [nM] | IC50 (Plasmodium falciparum [3]) [nM] | Activity (HUVEC [4]) | Ratio IC50 (Plasmodium falciparum [5]) |
| --- | --- | --- | --- | --- | --- |
| CN(CCNc1ccnc2cc(Cl)ccc12)CCN1C(=O)C(CC(F)(F)F)=CC1(O)CSc1ccc(Br)cc1 (centres undefined) | Non-toxic | 45 | 42 | – | – |
| CN(CCNc1ccnc2cc(Cl)ccc12)CCN1C(=O)C(CC(F)(F)F)=CC1(O)CSc1ccc(Cl)cc1 (centres undefined) | Non-toxic | 55 | 57 | – | – |
| CN(CCNc1ccnc2cc(Cl)ccc12)CCN1C(=O)C(CC(F)(F)F)=CC1(O)CSc1ccccc1 (centres undefined) | Non-toxic | 47 | 55 | – | – |
| O=C1C(CC(F)(F)F)=CC(O)(CSc2ccccc2)N1CCNc1ccnc2cc(Cl)ccc12 (centres undefined) | – | 107 | 167 | Non-toxic | 1.56 |
| COc1ccc(SCC2(O)C=C(CC(F)(F)F)C(=O)N2CCNc2ccnc3cc(Cl)ccc23)cc1 (centres undefined) | – | 101 | 173 | Non-toxic | 1.71 |
| O=C1C(CC(F)(F)F)=CC(O)(CSc2ccc(F)cc2)N1CCNc1ccnc2cc(Cl)ccc12 (centres undefined) | – | 305 | 759 | Non-toxic | 2.49 |
| O=C1C(CC(F)(F)F)=CC(O)(CSc2ccccn2)N1CCNc1ccnc2cc(Cl)ccc12 (centres undefined) | – | 179 | 218 | Non-toxic | 1.22 |
| O=C1C(CC(F)(F)F)=CC(O)(CSc2ccncc2)N1CCNc1ccnc2cc(Cl)ccc12 (centres undefined) | – | 89 | 666 | – | 7.48 |
| O=C1C(CC(F)(F)F)=CC(O)(CSc2ncccn2)N1CCNc1ccnc2cc(Cl)ccc12 (centres undefined) | – | 278 | 458 | Non-toxic | 1.65 |
| O=C1C(CC(F)(F)F)=CC(O)(CSc2cccc[n+]2[O-])N1CCNc1ccnc2cc(Cl)ccc12 (centres undefined) | – | 242 | 274 | Non-toxic | 1.13 |
| Cn1cnnc1SCC1(O)C=C(CC(F)(F)F)C(=O)N1CCNc1ccnc2cc(Cl)ccc12 (centres undefined) | – | 499 | > 1600 | – | >3.2 |
